Data from ChEMBL document CHEMBL4732238, “Synthesis, biological evaluation, and structure-activity relationships of new tubulin polymerization inhibitors based on 5-amino-1,2,4-triazole scaffold” (Bioorg Med Chem Lett, 2021).

How the values were obtained:
HeLa [1] = assay: Antiproliferative activity against human HeLa cells assessed as cell growth inhibition at 100 uM by MTT assay relative to control; assay type: functional; conditions: read-out: GI
Procedure, shortened: (§1)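 Five human lines (MCF-7, HeLa, A549, PC-3, Panc-1) exposed to a single 100 μM concentration. Viability read by MTT. Results expressed as […] versus untreated control cells.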

A549 = assay: Antiproliferative activity against human A549 cells assessed as cell growth inhibition at 100 uM by MTT assay relative to control; assay type: functional; conditions: read-out: GI; procedure, shortened: as §1
PC-3 = assay: Antiproliferative activity against human PC-3 cells assessed as cell growth inhibition at 100 uM by MTT assay relative to control; assay type: functional; conditions: read-out: GI; procedure, shortened: as §1
PANC-1 [2] = assay: Antiproliferative activity against human PANC-1 cells assessed as cell growth inhibition at 100 uM by MTT assay relative to control; assay type: functional; conditions: read-out: GI; procedure, shortened: as §1
MCF7 [3] = assay: Antiproliferative activity against human MCF7 cells assessed as cell growth inhibition at 100 uM by MTT assay relative to control; assay type: functional; conditions: read-out: GI; procedure, shortened: as §1
MCF7 [4] = assay: Antiproliferative activity against human MCF7 cells assessed as cell growth inhibition by MTT assay; assay type: functional, cell-based
Procedure, shortened: (§2)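 MTT antiproliferation readout. […] Mean ± SD from three independent experiments.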

HeLa [5] = assay: Antiproliferative activity against human HeLa cells assessed as cell growth inhibition by MTT assay; assay type: functional, cell-based; procedure, shortened: as §2
PANC-1 [6] = assay: Antiproliferative activity against human PANC-1 cells assessed as cell growth inhibition by MTT assay; assay type: functional, cell-based; procedure, shortened: as §2
K562 = assay: Antiproliferative activity against human K562 cells assessed as cell growth inhibition by MTT assay; assay type: functional, cell-based
Tubulin (Homo sapiens) = Tubulin (Homo sapiens) (UniProt P68371+Q9H4B7+P0DPH7+P68366+Q13509+Q71U36+P04350+Q3ZCM7+P07437+P68363+Q9BQE3+Q6PEY2+Q13885+Q9BVA1+Q9BUF5); assay: Inhibition of tubulin (unknown origin) polymerization at 10 uM measured every 1 min over 20 mins by fluorescence assay relative to control; assay type: protein-complex assay
Procedure, shortened: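 Tubulin in reaction buffer incubated at 37 °C with test agent at final 10 μM; control 1% DMSO. Polymerization followed at 340 nm, read every minute over 20 min. Run three times.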

Row | SMILES | inhibition of growth at 100 µM (HeLa [1]) | inhibition of growth at 100 µM (A549) | inhibition of growth at 100 µM (PC-3) | inhibition of growth at 100 µM (PANC-1 [2]) | inhibition of growth at 100 µM (MCF7 [3]) | IC50 (MCF7 [4]) | IC50 (HeLa [5]) | IC50 (PANC-1 [6]) | IC50 (K562) | inhibition (Tubulin (Homo sapiens))
1 | COc1cc(-c2nc(N)n(CC(=O)c3ccc(Cl)cc3)n2)cc(OC)c1OC | 38% | 26% | 26% | 6% | – | – | – | – | – | –
2 | COc1cc(-c2nc(N)n(Cc3ccc(C)cc3)n2)cc(OC)c1OC | 76% | 34% | 39% | 53% | 55% | 73.8 µM | 46.9 µM | 61.5 µM | 17.1 µM | 25%
3 | COc1cc(-c2nc(N)n(CC(=O)Nc3ccc(Cl)cc3)n2)cc(OC)c1OC | 30% | 22% | 14% | 12% | 37% | – | – | – | – | –
4 | COc1cc(-c2nc(N)n(CC(=O)Nc3c(C)cc(C)cc3C)n2)cc(OC)c1OC | 49% | 16% | 50% | 32% | 34% | – | – | – | – | –
5 | COc1cccc(C(=O)Cn2nc(-c3cc(OC)c(OC)c(OC)c3)nc2N)c1 | 27% | 20% | 37% | – | 30% | – | – | – | – | –
6 | COc1cc(-c2nc(N)n(Cc3ccc(Cl)cc3)n2)cc(OC)c1OC | 55% | 38% | 48% | 39% | 49% | – | – | – | – | –
7 | COc1cc(-c2nc(N)n(CC(=O)Nc3ccc(C)c(C)c3)n2)cc(OC)c1OC | 20% | 29% | – | 32% | 32% | – | – | – | – | –
8 | COc1cc(-c2nc(N)n(Cc3ccccc3F)n2)cc(OC)c1OC | 33% | 24% | 35% | 5% | 33% | – | – | – | – | –
9 | COc1cc(-c2nc(N)n(CC(=O)Nc3cccc(C)c3)n2)cc(OC)c1OC | 18% | 34% | 50% | 10% | 23% | – | – | – | – | –
10 | COc1ccc(NC(=O)Cn2nc(-c3cc(OC)c(OC)c(OC)c3)nc2N)cc1OC | 41% | 22% | 42% | 14% | 12% | – | – | – | – | –
11 | COc1ccc(/C=C\c2cc(OC)c(OC)c(OC)c2)cc1O [COMBRETASTATIN A4] | – | – | – | – | – | 0.17 µM | 0.0047 µM | – | 0.61 µM | –
12 | COc1ccc(NC(=O)Cn2nc(-c3cc(OC)c(OC)c(OC)c3)nc2N)cc1 | 30% | 9% | 33% | – | 50% | – | – | – | – | –
13 | COc1cc(-c2nc(N)n(Cc3ccc([N+](=O)[O-])cc3)n2)cc(OC)c1OC | 58% | 13% | 21% | 53% | 52% | 82.1 µM | 57.2 µM | > 100 µM | > 100 µM | –
14 | COc1cc(-c2nc(N)n(CC(=O)Nc3ccc(N(C)C)cc3)n2)cc(OC)c1OC | 29% | 7% | – | – | 14% | – | – | – | – | –
15 | COc1cc(-c2nc(N)n(CC(=O)c3ccc(F)c(F)c3)n2)cc(OC)c1OC | 31% | 14% | 28% | 52% | 48% | – | – | – | – | –
16 | COc1cc(-c2nc(N)n(CC(=O)Nc3ccc(C)cc3F)n2)cc(OC)c1OC | 32% | 12% | 25% | 22% | 21% | – | – | – | – | –
17 | COc1cc(-c2nc(N)n(CC(=O)c3ccc(F)cc3)n2)cc(OC)c1OC | 9% | 13% | 18% | – | 27% | – | – | – | – | –
18 | COc1cc(-c2nc(N)n(Cc3ccc(F)cc3)n2)cc(OC)c1OC | 28% | 42% | 41% | 7% | 34% | – | – | – | – | –
19 | COc1cc(-c2nc(N)n(CC(=O)c3ccc(C)cc3)n2)cc(OC)c1OC | 70% | – | 35% | 17% | 53% | 53 µM | 54 µM | > 100 µM | 33 µM | 42%
20 | CCCc1ccc(NC(=O)Cn2nc(-c3cc(OC)c(OC)c(OC)c3)nc2N)cc1 | 75% | 37% | 61% | 91% | 70% | 44.7 µM | 56.1 µM | 20 µM | 41.1 µM | 14%
21 | COc1cc(-c2nc(N)n(CC(=O)c3ccccc3)n2)cc(OC)c1OC | 42% | 15% | – | 4% | 30% | – | – | – | – | –
22 | COc1cc(-c2nc(N)n(CC(=O)c3cccc(Br)c3)n2)cc(OC)c1OC | 66% | 35% | – | 51% | 59% | 68.4 µM | 58.2 µM | 79.6 µM | > 100 µM | –
23 | CCc1ccc(NC(=O)Cn2nc(-c3cc(OC)c(OC)c(OC)c3)nc2N)cc1 | 12% | 27% | 40% | – | 31% | – | – | – | – | –
24 | COc1cc(-c2nc(N)n(CC(=O)Nc3ccc(C)cc3)n2)cc(OC)c1OC | 35% | – | 31% | 5% | – | – | – | – | – | –
25 | COc1cc(-c2nc(N)n(Cc3cc(OC(F)(F)F)cc(OC(F)(F)F)c3)n2)cc(OC)c1OC | 73% | 6% | 36% | 71% | 55% | > 100 µM | 53.1 µM | 73 µM | 31.5 µM | –
26 | COc1cc(-c2nc(N)n(Cc3cccc(C#N)c3)n2)cc(OC)c1OC | 28% | 30% | – | 6% | 43% | – | – | – | – | –
27 | COc1cc(-c2nc(N)n(CC(=O)Nc3ccc(C(C)C)cc3)n2)cc(OC)c1OC | 45% | – | 37% | 22% | 8% | – | – | – | – | –
28 | COc1cc(-c2nc(N)n(CC(=O)c3ccc(Br)cc3)n2)cc(OC)c1OC | 41% | 12% | 38% | 6% | 27% | – | – | – | – | –
29 | COc1cccc(NC(=O)Cn2nc(-c3cc(OC)c(OC)c(OC)c3)nc2N)c1 | 39% | – | 6% | – | – | – | – | – | – | –
